Substitutions are numbered along the chain they refer to. “Also recorded” adds a separate entry of the source.
Assays:
[1] = system: dorsal horn neurons; assay: Spinal cord slice electrophysiology; format: cell-based, rat; settings: for increase in eEPSC amplitude from baseline: reversal of the ADO tone; for sEPSC frequency and amplitude: nerve-injured rats, superfusion, reversed by DPCPX, n=8
Method in brief: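 Parasagittal lumbar cord slices (340 μm) from PNL and sham Sprague-Dawley rats, 9-15 weeks, cut in ice-cold sucrose ACSF and superfused at 2 ml/min, 34°C. Whole-cell voltage clamp at −70 mV in lamina I-II neurons; Cs-based internal with QX-314. eEPSCs evoked by dorsal root stimulation (C and A fibre) with gabazine 10 μM and strychnine 0.5 μM. Test compound superfused after stable baseline, then 1 μM DPCPX.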

[2] = system: nerve-injured rats; assay: Conditioned place preference; format: in vivo, rat; settings: intrathecal; for time spent in the drug paired chamber: nerve-injured rats, n=8
Method in brief: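 Male and female Sprague-Dawley rats, 10-16 weeks, with partial sciatic nerve ligation and lumbar intrathecal catheters. Three-chamber box; pre-conditioning began 10 days post-surgery, excluding rats spending >80% of time in one chamber. Vehicle (DMSO/saline 60:40 or saline) was paired with one chamber in the morning and intrathecal drug with the opposite chamber 4 h later, counterbalanced. Rats were recorded 15 min with free access 20 h later; n = 8/group; morphine positive control.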

[3] = system: rats; assay: Rotarod; format: in vivo, rat
[4] = target: T1, A1R alone reconstituted in rHDL (Homo sapiens, UniProt P30542); assay: [3H]DPCPX dissociation at A1R-rHDL particles, absence of G protein; format: binding; settings: 30 μM MIPS521, SLV320 isotopic dilution
T1 sequence (P30542 1-326): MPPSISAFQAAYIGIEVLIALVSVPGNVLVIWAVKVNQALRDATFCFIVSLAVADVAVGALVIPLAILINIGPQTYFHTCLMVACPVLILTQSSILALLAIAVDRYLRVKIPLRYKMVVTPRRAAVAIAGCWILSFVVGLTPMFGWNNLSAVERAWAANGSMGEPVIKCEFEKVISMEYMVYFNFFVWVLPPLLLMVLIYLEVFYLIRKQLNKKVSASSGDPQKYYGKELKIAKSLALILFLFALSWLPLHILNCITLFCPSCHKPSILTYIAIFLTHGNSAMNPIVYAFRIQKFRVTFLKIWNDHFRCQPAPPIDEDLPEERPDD
Method in brief: (§1)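 Purified A1R reconstituted into MSP1D1 nanodiscs (POPC:POPG 3:2; molar ratio 1:10:800) for 1 h at 4°C, then Bio-beads overnight; empty discs removed on anti-Flag resin. Particles ± Gi2 heterotrimer (1:50 molar) were equilibrated 1 h with 2 nM [3H]DPCPX ± 30 μM test compound. Dissociation started with excess SLV320, filtered on GF/C and counted. Fitted to mono-exponential decay; n = 3-5, duplicate.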

[5] = system: rat atrial beat rate; assay: Isolated rat atrial experiments; settings: isolated rat atria, concentration-response
[6] = Stability in human plasma; format: in vitro ADME
[7] = target: A1R-rHDL particles with Gi2 heterotrimeric protein (Homo sapiens, UniProt P30542); assay: [3H]DPCPX dissociation at A1R-rHDL particles with saturating Gi2; format: binding; settings: 30 μM MIPS521; saturating concentration of Gi2; SLV320 isotopic dilution
Method in brief: as §1

[8] = target: T2, mutant A1R (Homo sapiens, UniProt P30542, S246A); format: binding; settings: S246^6.47A
T2 sequence (P30542 1-326 S246A): T1 sequence (P30542 1-326) with S246A

[9] = system: mutant A1R; format: binding, human; settings: bulkier side chains at position 7.44 (G279^7.44)
[10] = target: T3, mutant A1R (Homo sapiens, UniProt P30542, L276A); format: binding; settings: L276^7.41A
T3 sequence (P30542 1-326 L276A): T1 sequence (P30542 1-326) with L276A

[11] = target: T4, mutant A1R (Homo sapiens, UniProt P30542, F275V); format: binding; settings: F275^7.40V
T4 sequence (P30542 1-326 F275V): T1 sequence (P30542 1-326) with F275V

[12] = target: T5, mutant A1R (Homo sapiens, UniProt P30542, M283V); format: binding; settings: M283^7.48V
T5 sequence (P30542 1-326 M283V): T1 sequence (P30542 1-326) with M283V

[13] = target: T6, mutant A1R (Homo sapiens, UniProt P30542, L242A/L245A); format: binding; settings: alanine mutation of both L242^6.43 and L245^6.46
T6 sequence (P30542 1-326 L242A/L245A): T1 sequence (P30542 1-326) with L242A, L245A

[14] = target: T7, human A1R expressed in CHO cells (Homo sapiens, UniProt P30542); format: cell-based
T7 sequence (P30542 1-326): T1 sequence (P30542 1-326)
Method in brief: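 FlpIN-CHO cells stably expressing WT A1R, grown in DMEM with 20 mM HEPES, 5% FBS and hygromycin B; seeded at 20,000 cells/well overnight. At 37°C in HEPES-buffered saline with rolipram, pH 7.45: 30 min preincubation, 10 min test compound, then 3 μM forskolin ± increasing ADO for 30 min. Stopped with ice-cold ethanol; cAMP expressed as % of forskolin response.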

[15] = system: nerve-injured rats; format: in vivo, rat; settings: intrathecal
Method in brief: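 Sciatic nerve partially ligated (one third to one half) under isoflurane; allodynia confirmed at day 14. Intrathecal catheters placed at day 12 in male and female Sprague-Dawley rats, 9-14 weeks. After baseline, blinded 10 μL dose (DMSO/saline 60:40) plus 25 μL saline flush. Von Frey filaments 0.52-14.8 g, up-down method, over a time course, including 1 h post-dose. n = 8-10; catheter placement checked with lignocaine.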

[16] = Stability in rat plasma; format: in vitro ADME
[17] = intrathecal, compared to vehicle controls, n=3-4
[18] = operational model, ADO, 3 μM forskolin

Sequence of A1R-rHDL particles with Gi2 heterotrimeric protein (P62873 whole entry, one chain of several): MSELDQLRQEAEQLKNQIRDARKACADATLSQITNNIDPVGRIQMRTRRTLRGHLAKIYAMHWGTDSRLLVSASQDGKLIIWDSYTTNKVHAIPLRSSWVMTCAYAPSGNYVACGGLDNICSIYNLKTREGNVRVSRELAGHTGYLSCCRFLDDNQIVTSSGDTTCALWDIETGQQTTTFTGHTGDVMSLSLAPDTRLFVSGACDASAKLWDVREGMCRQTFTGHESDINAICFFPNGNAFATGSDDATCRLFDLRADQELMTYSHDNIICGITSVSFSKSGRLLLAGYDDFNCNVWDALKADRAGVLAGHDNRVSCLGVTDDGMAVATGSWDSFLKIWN
Sequence of A1R-rHDL particles with Gi2 heterotrimeric protein (P59768 2-68, one chain of several, further chain): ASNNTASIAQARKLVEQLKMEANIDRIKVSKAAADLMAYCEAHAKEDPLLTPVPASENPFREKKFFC
Sequence of A1R-rHDL particles with Gi2 heterotrimeric protein (P04899 2-355, one chain of several, further chain): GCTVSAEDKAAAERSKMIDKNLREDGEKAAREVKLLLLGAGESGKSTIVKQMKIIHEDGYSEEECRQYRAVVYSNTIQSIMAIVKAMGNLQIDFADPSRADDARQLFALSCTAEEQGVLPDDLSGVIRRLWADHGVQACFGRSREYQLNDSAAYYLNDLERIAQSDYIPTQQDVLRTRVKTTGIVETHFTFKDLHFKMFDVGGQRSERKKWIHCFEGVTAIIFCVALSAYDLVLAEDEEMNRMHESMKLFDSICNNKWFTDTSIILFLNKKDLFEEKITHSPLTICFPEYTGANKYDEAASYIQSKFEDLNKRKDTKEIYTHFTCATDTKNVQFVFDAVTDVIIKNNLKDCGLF

In the case of `CCCn1c(=O)c2[nH]c(C3CCCC3)nc2n(CCC)c1=O` [DPCPX, reference compound], the “increase in eEPSC amplitude from baseline” value ([1]; nerve-injured animals) is reported as 19.7 ± 6.1% and the “increase in eEPSC amplitude from baseline” value ([1]; sham controls) is reported as 7.89 ± 2.7%.

In the case of `Nc1scc(-c2cc(C(F)(F)F)cc(C(F)(F)F)c2)c1C(=O)c1ccc(Cl)cc1` [MIPS521], the “time spent in the drug paired chamber” value ([2]; 10 μg) is reported as “increased the time nerve-injured rats spent in the drug paired chamber”, the spontaneous pain ([2]; lower dose than VCP171 (10 μg)) is reported as “significantly reduced spontaneous pain” and the “rotarod latency to fall / motor function” value [3, 17] is reported as “neither MIPS521 nor VCP171 affected motor function; also recorded: not significantly different to vehicle controls”. The “effect on dissociation of pre-equilibrated [3H]DPCPX” value [4] was “no effect”, the “effect on rat atrial beat rate” value [5] was “minimal effect” and the “sEPSC frequency and amplitude” value [1] was “reduced”. The “pEC50 for reducing eEPSCs” value ([1]; spinal cord from nerve-injured animals, n=4-12) was 6.9 ± 0.4, the stability in plasma ([6]; 4-hour incubation period) was “stable” and the “effect on dissociation of pre-equilibrated [3H]DPCPX” value [7] was “even more profound retardation”. The “change in PAM affinity (pKB) vs wild type” value (shortened to “change in PAM affinity (pKB)”) [8] was “significant decrease in both PAM affinity and cooperativity”, the “change in binding cooperativity (log α) with NECA vs wild type” value (from here on “change in binding cooperativity (log α)”) [8] was “significant decrease in both PAM affinity and cooperativity” and the “change in PAM affinity (pKB)” value [9] was “significant loss of both modulator affinity and cooperativity”. For the same molecule, the “change in binding cooperativity (log α)” value [9] was “significant loss of both modulator affinity and cooperativity”, the “change in PAM affinity (pKB)” value [10] was “significantly decreased MIPS521 affinity” and the “change in PAM affinity (pKB)” value [11] was “decrease in affinity”. For the same molecule, the “change in PAM affinity (pKB)” value [12] was “significantly reduced the affinity”, the “change in PAM affinity (pKB)” value [13] was “no effect on affinity” and the “change in binding cooperativity (log α)” value [13] was “significant decrease in PAM cooperativity”. For the same molecule, the “affinity for the A1R allosteric site, pKB” value ([14]; operational model of allosterism and agonism, ADO, 3 μM forskolin, n=3) was 4.95 ± 0.40, the “positive cooperativity with ADO, Log αβ” value [14, 18] was 1.81 ± 0.53 and the “direct allosteric agonism / signaling efficacy, Log τB” value ([14]; operational model, recombinant CHO cells) was 0.96 ± 0.34. For the same molecule, the “mechanical hyperalgesia (paw withdrawal threshold)” value ([15]; compared with VCP171) was “reversed the mechanical hyperalgesia at lower concentrations than VCP171” and the stability in plasma ([16]; 4-hour incubation period) was “stable”.

For `Nc1scc(-c2cccc(C(F)(F)F)c2)c1C(=O)c1ccccc1` [VCP171, (2-amino-4-(3-(trifluoromethyl)phenyl)thiophen-3-yl)(phenyl)methanone], the spontaneous pain ([2]; 30 μg (highest dose)) was “reduced spontaneous pain”, the “time spent in the drug paired chamber” value ([2]; 30 μg) was “increased the time nerve-injured rats spent in the drug paired chamber” and the “rotarod latency to fall / motor function” value ([3]; both, Sprague Dawley, rat, in vivo) was “neither MIPS521 nor VCP171 affected motor function”. The “rotarod latency to fall / motor function” value ([3]; rat, in vivo) was “not significantly different to vehicle controls”, the “sEPSC frequency and amplitude” value [1] was “reduced” and the “time stable in plasma” value [6] was “at least 4 h”. For the same molecule, the Kb [14] was 3.16 µM, the “positive cooperativity with ADO, Log αβ” value [14, 18] was 0.76 ± 0.25 and the “allodynia (paw withdrawal threshold)” value ([15]; 30 μg) was “small reduction of allodynia”. The paw withdrawal threshold ([15]; 1-10 μg) was “no effect” and the “time stable in plasma” value [16] was “at least 4 h”.

In the case of `CN1CC[C@]23c4c5ccc(O)c4O[C@H]2[C@@H](O)C=C[C@H]3[C@H]1C5` [morphine, reference compound], the “time spent in the drug paired chamber” value ([2]; 10 μg) is reported as “increased the time nerve-injured rats spent in the drug paired chamber” and the “rotarod latency to fall / motor function” value [3, 17] is reported as “reduces rotarod latency to fall”.

— article PMC8711093 (Nature, 2021)
